Assay results from different studies.
Lines come from different studies, so protocols differ.
Medium: plasma

Structure (SMILES) | species | route | dose | notes | Tmax
CC(C)n1cc(C#N)c2cc(-n3cc(C(=O)O)cn3)ccc21 | human | oral | 25 mg | single dose, fasted, healthy volunteers | 3.26 h
Cc1cn([C@H]2C[C@H](N=[N+]=[N-])[C@@H](CO)O2)c(=O)[nH]c1=O | human | oral | 600 mg | single dose, healthy volunteers | 0.62 h
CC(=O)N(C)[C@H]1CCN(C(=O)c2cnc3c(c2)C[C@](C)(c2ccc(F)cc2)N3)C1 | male human | oral | 30 mg | multiple doses, once daily, steady state | 0.75 h
CC1(C)CC[C@]2(NC(=O)C(C)(F)F)CC[C@]3(C)[C@H](C(=O)C=C4[C@@]5(C)C=C(C#N)C(=O)C(C)(C)[C@@H]5CC[C@]43C)[C@@H]2C1 | human | oral | 150 mg | single dose | 12 h
O=C(COc1ccc(Cl)cc1)NC12CC(c3nnc([C@H]4C[C@@H](OC(F)(F)F)C4)o3)(C1)C2 | human | oral | 260 mg | multiple doses, once daily, steady state, healthy volunteers | 3 h
N#Cc1cccc(-c2ccc3ncc(-c4cc(F)cc(F)c4)c(N4CCC(N)CC4)c3c2)c1O | male human | intravenous | 50 µg |  | 0.03 h
C[C@@H](Oc1ccc(S(C)(=O)=O)cc1C(=O)N1C[C@@H]2C[C@]2(c2cc(C(F)(F)F)on2)C1)C(F)(F)F | human | oral | 10 mg | single dose, fed | 2.5 h
COc1ccc2c(c1)CN(C(=O)CCN1CCC(Cc3ccccc3)CC1)CC[S@@+]2[O-] | male human | intravenous | 0.05 mg/kg | healthy volunteers | 0 h
OC[C@H]1O[C@@H](c2cc(Cc3ccc(C4CC4)cc3)c(Cl)c3c2CCO3)[C@H](O)[C@@H](O)[C@@H]1O | human | oral | 0.3 mg | single dose, fed, healthy volunteers | 2 h
COc1ccc(F)cc1C(=O)NCc1ccc(-c2nn([C@@H](C)C(F)(F)F)c(N)c2C(N)=O)cc1 | male human | oral | 200 mg | single dose | 5 h
